From PubChem
Yeast lifespan up – extends the lifespan of yeast; S. cerevisiae growth with nicotinamide, OD615; deaD strain in restrictive glucose medium; hit rate 0.68% among 130,000; inhibition of the nicotinamide effect, % at 10 µM;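 active means inhibition above a set limit, placed 3 SD over the median of all compounds, cut at about 26% in these data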
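Measured by: optical density (absorbance) at 615 nm; System: modified budding yeast, DeaD strain; Medium: restrictive CSMM-D dextrose medium; Timing: 4 h preincubation then 48 h treatment at 30 °C.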
BB579 growth dn – chemicals that inhibit yeast BB579 growth in restrictive medium (lifespan-shortening candidates); S. cerevisiae BB579 growth, OD615, 48 h; inhibition, % at 10 µM; hit rate 0.51% among 140,000; AID 804;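 active means inhibition above a set limit, 3 SD over the mean compound inhibition, cut at about 44% in these data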
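System: Saccharomyces cerevisiae DeaD strain BB579, replicative lifespan model yeast. Buffer or medium: restrictive glucose-based CSMM-D medium. Doses: one dose, 10 µM compound with 0.25% DMSO. Timing: 4 h preincubation and 48 h exposure at 30 °C. Detection: turbidity as optical density at 615 nm. Benchmarks: amphotericin B 10 µg/mL, positive.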
Insulin prom inh – TRM-6 insulin promoter activity inhibition; inhibition, % at 2 µM; TRM-6 cells, insulin promoter-eGFP reporter, imaging; reporter expression induced with tamoxifen; hit rate 0.9% among 130,000;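 active means inhibition above the mean plus 3 SD, with well images judged a real hit on visual review, cut at about 60% in these data, passing the limit was not always enough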
RAM network inh – blocks the yeast RAM network | hit rate 1.8% among 190,000 | AID 868 | S. cerevisiae dse1pr::URA3 reporter, 5-FOA growth OD615, 2 d; analog-sensitive cbk1-as2 kinase mutant strain | inhibition, % at 50 µM;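 active means inhibition above a set limit, 3 SD over mean compound inhibition, cut at about 8.4% in these data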;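 further: inhibition rescues growth on 5-FOA so higher OD means more RAM inhibition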
Efa HMGR inh – blocks class II HMG-CoA reductase of Enterococcus faecalis | purified E. faecalis HMGR, NADPH absorbance 340 nm kinetic | inhibition, % at 10 µM | hit rate 0.41% among 190,000 | AID 1066;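 active means inhibition above a set limit, the median over all tested compounds plus 3 SD, cut at about 9.5% in these data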;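 further: enzyme runs in reverse so mevalonate oxidation gives rising NADPH absorbance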
RAM efflux-def – RAM network inhibitors in efflux-deficient yeast; 1,200 tested, under 10 active; shares compounds with RAM network inh; S. cerevisiae efflux-deficient reporter strain, 5-FOA growth OD615, 2 days; max inhibition, %; call rule not given here
Of the large screens only hits and unclear results are named; the others gave an inactive call (follow-up assays come after a bar, where shown). Shown are actives, neighbours in structure and some others; about 3.7% of the full set was active somewhere.

CC(C)CCOc1ncnc2c1sc1nc3c(cc12)CSC(C)(C)C3	RAM network inh 13 (no result: Yeast lifespan up) | RAM efflux-def inactive
Cc1ccc(C)c(C(=O)COC(=O)CCCC(=O)Nc2cc(C(F)(F)F)ccc2Cl)c1	RAM network inh 18 (no result: Insulin prom inh) | RAM efflux-def inactive
COc1ccccc1CN1C(=O)[C@@H]2C(CC(N)=O)NC3(C(=O)Nc4c3ccc(Cl)c4C)[C@@H]2C1=O (stereo not given in full)	none
Cc1cc(C)c2sc(N)nc2c1	none (no result: Yeast lifespan up, BB579 growth dn)
CC(Cl)C(=O)c1c[nH]c2ccccc12 (stereo not given)	none (no result: Yeast lifespan up, BB579 growth dn, Insulin prom inh)
COc1ccc(Cn2c(-c3ccco3)nc3oc4cc(OC)ccc4c(=O)c3c2=O)cc1	none
CN(C)c1nc(SCCOC(=O)COc2ccc(Cl)cc2Cl)nc(N(C)C)n1	RAM network inh 12 | RAM efflux-def inactive
Cc1c(/C=N\NC(=O)C2COc3ccc(C(C)(C)C)cc3O2)c2ccccc2n1C (stereo not given)	none
CCCC(=O)OCCNc1cc(SCc2ccco2)c2nonc2c1[N+](=O)[O-]	RAM network inh 14 | RAM efflux-def inactive
CCN(c1ccccc1)S(=O)(=O)c1cc(C(=O)O)ccc1C	none
Cc1cc(C)cc(NC(=O)Nc2ccc3c(c2)N(C)C(=O)CS3)c1	none (no result: Insulin prom inh)
O=C(CSCc1ccccc1)Nc1ccc2c(c1)OCO2	none
Cc1ccc(SCC(=O)N2c3ccccc3Sc3ccccc32)cc1	RAM network inh 14 | RAM efflux-def inactive
COc1ccc(C)cc1NC(=O)C(Sc1nnnn1C)c1ccccc1 (stereo not given)	Efa HMGR inh 15 (no result: Yeast lifespan up, BB579 growth dn, Insulin prom inh)
CCOc1ccc2nc(SCC(=O)Nc3nonc3C)[nH]c2c1	RAM network inh 9.1 (no result: Yeast lifespan up, BB579 growth dn, Insulin prom inh)
CCOC(=O)c1sc(NC(=O)CSc2nnnn2-c2ccccc2)nc1C	none (no result: Insulin prom inh)
Cc1ccc(S(=O)(=O)N2CCC(=O)N(C(COCc3ccccc3)Cc3ccccc3)CC2)cc1 (stereo not given)	none
CCOC(=O)c1cccc(NC(=O)CSc2nnc(COc3ccccc3C)o2)c1	RAM network inh 12 (no result: Insulin prom inh) | RAM efflux-def inactive
Cc1ccccc1OCC(=O)OCC(=O)c1ccc(-c2ccccc2)cc1	RAM network inh 14 (no result: Insulin prom inh) | RAM efflux-def inactive
CCCCCCCCC(=O)NNC(=O)c1c(O)c2ccccc2n(CC)c1=O	RAM network inh 13 (no result: Yeast lifespan up, BB579 growth dn, Insulin prom inh) | RAM efflux-def inactive
Cc1noc(C)c1COc1ccc(C(=O)OC(C)C(=O)Nc2ccc(S(=O)(=O)N3CCOCC3)cc2)cc1 (stereo not given)	none
CCCCC1(Cc2cccc([N+](=O)[O-])c2)C(=O)N(c2ccccc2)N(c2ccccc2)C1=O	RAM network inh 13 | RAM efflux-def inactive
O=C(CCc1nnc(CCCc2ccccc2)o1)NCCc1ccccc1	Efa HMGR inh 15 (no result: Yeast lifespan up, BB579 growth dn)
COc1ccc(CC(=O)n2nc(-c3ccc(Cl)cc3)nc2NCc2ccco2)cc1	RAM network inh 14 | RAM efflux-def inactive
O=C(c1cccs1)n1nc(-c2ccc(Cl)cc2)nc1NCc1ccco1	RAM network inh 13 | RAM efflux-def inactive
FC(F)Sc1ccc(NC(=S)NC(c2ccccc2)c2ccccc2)cc1	RAM network inh 19 (no result: Yeast lifespan up, BB579 growth dn) | RAM efflux-def inactive
O=C(Cc1ccccc1)Nc1cc([N+](=O)[O-])ccc1N1CCOCC1	none (no result: Yeast lifespan up, BB579 growth dn, Insulin prom inh)
Cc1ccc(NN=C2c3ccccc3-c3ccccc32)cc1	RAM network inh 15 | RAM efflux-def inactive
O=C(O)c1ccc(Cl)c(S(=O)(=O)Nc2cccc(C(=O)Nc3cccc(C(F)(F)F)c3)c2)c1	RAM network inh 12 (no result: Yeast lifespan up, BB579 growth dn) | RAM efflux-def inactive
Cc1nn(Cc2ccccc2)c(Cl)c1C(=O)OCc1nnc(-c2ccccc2)o1	RAM network inh 16 (no result: Insulin prom inh) | RAM efflux-def inactive
COc1ccccc1/C=N/NC(=O)Cn1cnc([N+](=O)[O-])n1	none (no result: Yeast lifespan up, BB579 growth dn)
CCOc1ccc(C(Nc2ccc(C)cc2)P2(=O)OCCC(C)O2)cc1 (stereo not given)	none
CCc1cc(C(=O)OC)c(NC(=O)CCCC(=O)O)s1	none (no result: Insulin prom inh)
N#C/C(=C\c1cc2ccccc2nc1N1CCOCC1)C(=O)Nc1ccc(N2CCOCC2)cc1	none
Cc1ccc(-n2c(O)c(C=Nc3ccccc3-c3n[nH]c(=S)[nH]c3=O)c3ccccc3c2=O)cc1C	none (no result: Yeast lifespan up, BB579 growth dn, Insulin prom inh)
O=C1c2c(O)cc(O)cc2O[C@@]12c1c(cc(O)c3c1O[C@H](c1ccc(O)cc1)[C@@H](O)C3)O[C@@H]2c1ccc(O)cc1	Efa HMGR inh 9.6
CCSc1nnc(NS(=O)(=O)c2ccc(C)cc2)s1	none
O=C1CC(=O)N2N=C(c3ccc([N+](=O)[O-])cc3)SC2=N1	none
CC(C)n1c(=O)c2c(O)cc(=O)oc2c2ccccc21	Yeast lifespan up 63
O=C(NCCc1ccccc1)c1c(O)c2cccc3c2n(c1=O)CC3	RAM network inh 22 | RAM efflux-def inactive
C=CCn1c(SCC(=O)Nc2ccccc2C)nnc1-c1ccncc1	RAM network inh 14 | RAM efflux-def inactive
COc1ccc(CCNC(=O)CSc2cn(Cc3cccc(C)c3)c3ccccc23)cc1OC	none
Cc1ccc(C(=O)N2N=C(CC(C)C)CC2(O)C(F)(F)F)o1 (stereo not given)	none (no result: Yeast lifespan up, BB579 growth dn, Insulin prom inh)
O=C(COC(=O)c1cccnc1)Nc1ccc2c(c1)OCO2	none (no result: Yeast lifespan up, BB579 growth dn, Insulin prom inh)
Cc1cccc(NC(=O)C2C3CCC4C(CCC32)C4(Cl)Cl)c1 (stereo not given)	none
COc1ccc(NS(=O)(=O)c2ccc(N3CCOCC3)c(NC(=O)c3ccccc3Cl)c2)cc1	none
Cc1cc(OC(=O)c2cc(F)c(F)cc2Cl)nc(C)n1	none
COc1ccc(OC)c(NC(=S)N2CCN(C/C=C/c3ccccc3)CC2)c1	Yeast lifespan up 43
CCCCNc1nnc(SCC(=O)c2c[nH]c3ccccc23)s1	none
O=S(=O)(c1ccc2c(c1)nc1n2CCC1)N1CCOCC1	none
O=[N+]([O-])c1ccc(N/N=C/c2sc(N3CCOCC3)nc2-c2ccccc2)c(S(=O)(=O)Nc2ccc(Cl)cc2)c1	RAM network inh 12 (no result: Yeast lifespan up, BB579 growth dn) | RAM efflux-def inactive
CCn1c(=O)c(C(=O)NCCc2ccccc2)c(O)c2ccccc21	RAM network inh 12 | RAM efflux-def inactive
Cc1ccc2[nH]c(=O)cc(C(=O)OCC(=O)c3ccccc3)c2c1	RAM network inh 15 | RAM efflux-def inactive
Cn1cnnc1SC1c2cccc3cccc(c23)C1NS(=O)(=O)c1ccc(Cl)cc1 (stereo not given)	RAM network inh 12 | RAM efflux-def inactive
O=C(CCCSc1nc2ccccc2[nH]1)Nc1nnc(-c2ccccc2)o1	RAM network inh 14 | RAM efflux-def inactive
N#Cc1ccsc1NC(=O)COC(=O)CCCSc1nc2ccccc2s1	RAM network inh 15 (no result: Insulin prom inh) | RAM efflux-def inactive
Cc1cc(NC(=O)CSc2cc(Cl)ccc2Cl)n(-c2ccccc2)n1	none (no result: Insulin prom inh)
CCCCCCn1c(=O)c(C(=O)N/N=C/c2cccc(F)c2)c(O)c2ccccc21	RAM network inh 16 (no result: Yeast lifespan up, BB579 growth dn) | RAM efflux-def inactive
COc1cc(/C=C/C(=O)OCC(=O)Nc2ccccc2Sc2ccc(Cl)cc2)ccc1O	RAM network inh 15 | RAM efflux-def inactive
COc1ccc2oc3cc(C)[n+]([O-])c(-c4ccc(C)cc4)c3c2c1	none
